Results from paper PMC8851253 (Heliyon, 2022).

How the values were obtained:
[1] = test system: P. falciparum (3D7 strain); test: Anti-plasmodial activity, pLDH assay; format: cell-based, Plasmodium falciparum; settings: for EC50: Plasmodium falciparum, 3D7, 72 h, read-out: Anti-plasmodial EC50; for SI (anti-plasmodial): Selectivity index = LC50 (U-937)/EC50 (P. falciparum)
Summary of the method: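 Asynchronous P. falciparum 3D7 at 0.5% parasitemia, 1% hematocrit in RPMI-1640/1% Albumax II is exposed to test compound at 100, 25, 3.125 and 0.78 µg/mL. Incubation is 72 h at 37 °C under 90% N2/5% CO2/5% O2. Freeze-thawed lysate goes into Malstat (pH 9.0) plus NBT/PES for 1 h in the dark. pLDH is read at 650 nm, blank-subtracted. Chloroquine is the control. SI = U-937 LC50/EC50.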

[2] = test system: intracellular amastigotes of L. panamensis; test: Anti-leishmanial activity, GFP flow cytometry in infected U-937 cells; format: cell-based, Leishmania panamensis; settings: for EC50: Leishmania panamensis, U-937, 72 h, read-out: Anti-leishmanial EC50; for SI (anti-leishmanial): Selectivity index = LC50 (U-937)/EC50 (L. panamensis); for Anti-leishmanial activity class: L. panamensis
Summary of the method: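 L. panamensis GFP strain MHOM/CO/87/UA140 stationary promastigotes infect PMA-treated U-937 cells (3×10^5 cells/mL) at 15:1, 3 h at 34 °C, 5% CO2, then washed. At 24 h, test compound (50.0, 12.5, 3.1, 0.8 µg/mL) is added for 72 h at 37 °C. Flow cytometry at 488/525 nm over 10,000 events gives MFI, corrected with uninfected cells. Amphotericin B is the control. Triplicate, two experiments. SI = U-937 LC50/EC50.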

[3] = In vitro cytotoxic activity, MTT assay; format: cell-based, human; settings: human, U-937 cells, Cytotoxicity LC50, U-937 cells, MTT, ±SD (n = 3)
Summary of the method: (§1)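 Human U-937 macrophages in RPMI 1640/10% FBS are exposed to test compound from 200 to 0.19 µg/mL. MTT formazan is read as OD at 570 nm, with untreated cells as the viability control. Triplicate. LC50 comes from Probit linear regression of dose-response. Classes: LC50 <100 µM potentially cytotoxic, 100–<200 µM mildly cytotoxic, ≥200 µM noncytotoxic.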

[4] = test system: intracellular amastigotes of T. cruzi (Tulahuen strain); format: cell-based, Trypanosoma cruzi; settings: for SI (anti-trypanosomal): Selectivity index = LC50 (U-937)/EC50 (T. cruzi); for EC50: Trypanosoma cruzi, TULAHUEN, U-937, 72 h, read-out: Anti-trypanosomal EC50
Summary of the method: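 T. cruzi Tulahuen (β-galactosidase-transfected) epimastigotes are grown 10 days at 26 °C. U-937 cells (2.5×10^4/100 µL, 0.16 µM PMA) are infected at 5:1 for 24 h at 37 °C, 5% CO2, RPMI/10% FBS, then washed. Six serial compound dilutions run for 72 h. CPRG 100 µM plus 0.1% NP-40 for 4 h, dark, then OD 570 nm, blank-subtracted. Benznidazole is the control. Triplicate, ≥2 experiments. SI = U-937 LC50/EC50.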

U-937 cells = test: In vitro cytotoxic activity, MTT assay; format: cell-based, human; settings: for Degree of cytotoxicity: class by LC50 scale of b21
Summary of the method: as §1

Compound	EC50 [1]	SI (anti-plasmodial) [1]	EC50 [2]	SI (anti-leishmanial) [2]	CC50 [3]	SI (anti-trypanosomal) [4]	EC50 [4]	Anti-leishmanial activity class [2]	Degree of cytotoxicity (U-937 cells)	Toxicity class (U-937 cells; class by United Nations 2009 scale)
O=C(/C=C/c1ccccc1)c1ccccc1 [Chalcone, reference compound]	769 ± 72 µM	0.04	15 ± 1.44 µM	1.86	27.9 ± 0.5 µM	0.28	99.9 ± 39 µM	–	–	–
O=C(/C=C/c1cccc(O)c1)c1cc2ccccc2oc1=O [Compound A5, 3-[(2E)-3-(3-hydroxyphenyl)prop-2-enoyl]-2H-chromen-2-one]	26.7 ± 3.6 µM	0.22	2.1 ± 0.2 µM	2.85	5.9 ± 0.2 µM	0.31	18.7 ± 2.4 µM	–	–	–
Cc1cccc(/C=C/C(=O)c2cc3ccccc3oc2=O)c1 [Compound A4, 3-[(2E)-3-(3-methylphenyl)prop-2-enoyl]-2H-chromen-2-one]	35.3 ± 1.4 µM	0.16	10.7 ± 5.7 µM	0.53	5.7 ± 0.1 µM	0.11	50 ± 5.3 µM	highly active (Compounds with EC50 ≤ 25 μM were considered highly active)	–	–
CCN(CC)CCCC(C)Nc1ccnc2cc(Cl)ccc12 (stereo not shown) [Chloroquine, reference compound]	3.3 ± 0.4 µM	46.34	–	–	155 ± 5.2 µM	–	–	–	–	–
O=C(/C=C/c1ccc([N+](=O)[O-])cc1)c1cc2ccccc2oc1=O [Compound A8, 3-[(2E)-3-(4-nitrophenyl)prop-2-enoyl]-2H-chromen-2-one]	18.4 ± 1 µM	–	197 ± 76.9 µM	3.05	–	1.91	314 ± 19.9 µM	–	–	–
O=C(/C=C/c1ccc(Br)cc1)c1cc2ccccc2oc1=O [Compound A11, 3-[(2E)-3-(4-bromophenyl)prop-2-enoyl]-2H-chromen-2-one]	20.9 ± 1.2 µM	1.54	31.4 ± 4.2 µM	1.02	32.1 ± 2.2 µM	0.72	44.4 ± 3.5 µM	–	–	–
COc1cccc(/C=C/C(=O)c2cc3ccccc3oc2=O)c1 [Compound A2, 3-[(2E)-3-(3-methoxyphenyl)prop-2-enoyl]-2H-chromen-2-one]	23.3 ± 1.5 µM	0.25	2.5 ± 0.2 µM	2.31	5.8 ± 0.1 µM	0.20	28.4 ± 5.7 µM	–	–	–
O=c1ccc2ccccc2o1 [Coumarin, reference compound]	50.7 ± 5.7 µM	0.25	64.4 ± 21.8 µM	0.20	12.9 ± 0.5 µM	<1.83	> 7 µM	–	–	–
O=C(/C=C/c1ccc(Cl)cc1)c1cc2ccccc2oc1=O [Compound A9, 3-[(2E)-3-(4-chlorophenyl)prop-2-enoyl]-2H-chromen-2-one]	18.9 ± 1.5 µM	–	59.1 ± 12.7 µM	0.73	43.4 ± 3.9 µM	0.83	52.1 ± 3.3 µM	–	–	–
C[C@@H]1[C@H](O)[C@@H](C)/C=C/C=C/C=C/C=C/C=C/C=C/C=C/[C@H](O[C@@H]2O[C@H](C)[C@@H](O)[C@H](N)[C@@H]2O)C[C@@H]2O[C@](O)(C[C@@H](O)C[C@@H](O)[C@H](O)CC[C@@H](O)C[C@@H](O)CC(=O)O[C@H]1C)C[C@H](O)[C@H]2C(=O)O [Amphotericin B, reference compound]	–	–	0.3 ± 0.1 µM	108.67	32.6 ± 4 µM	–	–	–	–	–
O=C(/C=C/c1ccccc1)c1cc2ccccc2oc1=O [Compound A1, 3-[(2E)-3-phenylprop-2-enoyl]-2H-chromen-2-one]	25.7 ± 3.5 µM	0.26	3.7 ± 0.5 µM	1.82	6.7 ± 0.1 µM	0.15	44.1 ± 4.2 µM	highly active (Compounds with EC50 ≤ 25 μM were considered highly active)	–	–
O=C(/C=C/c1cccc(Br)c1)c1cc2ccccc2oc1=O [Compound A10, 3-[(2E)-3-(3-bromophenyl)prop-2-enoyl]-2H-chromen-2-one]	19.6 ± 1.7 µM	–	32.8 ± 3 µM	–	112 ± 8.2 µM	0.98	114 ± 8.5 µM	–	mildly cytotoxic (100 ≤ LC50 < 200 μM)	moderately toxic (from 50 to 200 μM moderately toxic)
O=C(Cn1ccnc1[N+](=O)[O-])NCc1ccccc1 [Benznidazole, reference compound]	–	–	–	–	> 200 µM	>13.83	14.5 ± 0.1 µM	–	–	–
O=C(/C=C/c1ccc2c(c1)OCO2)c1cc2ccccc2oc1=O [Compound A13, 3-[(2E)-3-(1,3-benzodioxol-5-yl)prop-2-enoyl]-2H-chromen-2-one]	15.2 ± 1.1 µM	–	> 20 µM	<1.90	38 ± 3.4 µM	0.30	129 ± 11 µM	–	–	–
O=C(/C=C/c1cccc([N+](=O)[O-])c1)c1cc2ccccc2oc1=O [Compound A7, 3-[(2E)-3-(3-nitrophenyl)prop-2-enoyl]-2H-chromen-2-one]	17.9 ± 1.7 µM	–	64.7 ± 8.6 µM	1.73	112 ± 10.6 µM	0.23	496 ± 62 µM	–	mildly cytotoxic (100 ≤ LC50 < 200 μM)	–
CCOc1cc(/C=C/C(=O)c2cc3ccccc3oc2=O)ccc1O [Compound A12, 3-[(2E)-3-(3-ethoxy-4-hydroxyphenyl)prop-2-enoyl]-2H-chromen-2-one]	15 ± 0.5 µM	0.57	6.6 ± 1.3 µM	1.29	8.5 ± 1.6 µM	0.21	41.2 ± 1.1 µM	–	–	–
O=C(/C=C/c1ccc(O)cc1)c1cc2ccccc2oc1=O [Compound A6, 3-[(2E)-3-(4-hydroxyphenyl)prop-2-enoyl]-2H-chromen-2-one]	16.6 ± 0.9 µM	0.45	8.2 ± 4 µM	0.91	7.5 ± 0.4 µM	0.17	43.2 ± 6.4 µM	–	–	–
COc1ccc(/C=C/C(=O)c2cc3ccccc3oc2=O)cc1 [Compound A3, 3-[(2E)-3-(4-methoxyphenyl)prop-2-enoyl]-2H-chromen-2-one]	38.7 ± 5.6 µM	0.29	> 6 µM	<1.89	11.4 ± 2.3 µM	0.03	327 ± 62.4 µM	–	–	–
